Laboratory results reported in ChEMBL document CHEMBL4765301, “Discovery of novel TNNI3K inhibitor suppresses pyroptosis and apoptosis in murine myocardial infarction injury” (Eur J Med Chem, 2020).
Calls of active or inactive are those of the source. The calls are words filed in the database; no cut-off is given here.

Experiments:
[1] = system: H9c2; assay: Inhibition of OGD-induced apoptosis in rat H9c2 cells assessed as late apoptotic cells at 0.5 uM incubated for 24 hrs by annexinV-FITC and PI staining based flow cytometry analysis (reference value: 9 %); format: functional
[2] = system: H9c2; assay: Inhibition of OGD-induced apoptosis in rat H9c2 cells assessed as necrotic cells at 0.5 uM incubated for 24 hrs by annexinV-FITC and PI staining based flow cytometry analysis (reference value: 2.45 %); format: functional
[3] = system: H9c2; assay: Cytoprotective activity against OGD-induced cell death in rat H9c2 cells assessed as cell viability at 10 uM incubated for 24 hrs by MTT assay (reference value: 42.08 to 49.11 %); format: functional; settings: read-out: Activity
[4] = system: Mus musculus; assay: In vivo inhibition of TNNI3K in C57BL/6 mouse assessed as p38 phosphorylation at 25 mg/kg, ip administered for 28 days and measured on day 28 by immunohistochemical staining based fluorescence microscopy; format: functional, organism-based; settings: time 28.0 day
How it was run: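 Male C57BL/6 mice (5-6 weeks) with LAD-ligation MI; sham, saline or 25 mg/kg ip every two days, n=4, 28 days. Heart sections given EDTA (pH 8.0) or citrate (pH 6.0) microwave antigen retrieval, then primary antibody 30-40 min at 37°C. Detection by HRP polymer secondary with DAB (IHC) or fluorescent secondary (IF). Positive cells were quantified.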

[5] = system: H9c2; assay: Inhibition of OGD-induced apoptosis in rat H9c2 cells assessed as reduction in caspase1 activation at 0.5 to 1 uM by Western blot analysis; format: functional, cell-based; settings: dose 0.5-1 µM
How it was run: (§1)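 H9c2 cells under OGD were treated with saline or 0.5 or 1.0 µM inhibitor. Cells were trypsinised, washed in cold PBS, lysed in RIPA with sonication and centrifuged 30 min. Total protein was quantified and separated by SDS-PAGE, then transferred to PVDF. Blots were probed with primary and secondary antibodies and detected by ECL.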

[6] = system: Mus musculus; assay: Cardioprotective activity in C57BL/6 mouse model of myocardial infarction assessed as reduction in collagen deposition at 25 mg/kg, ip administered for 28 days and measured on day 28 by […] staining based fluorescence microscopy; format: functional, organism-based; settings: time 28.0 day
How it was run: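 Male C57BL/6 mice (5-6 weeks); MI by permanent LAD ligation under ip ketamine (100mg/kg)/xylazine (10mg/kg) with ventilation; sham group operated without LAD occlusion. Post-MI mice randomised to sham, normal saline or inhibitor groups (n=4); 25 mg/kg given ip every two days. Hearts assessed after 28 days: TTC staining (infarct yellow-white, viable red), Masson's trichrome (blue collagen) and H&E.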

[7] = system: H9c2; assay: Inhibition of OGD-induced apoptosis in rat H9c2 cells assessed as reduction in caspase1 level at 0.5 to 1 uM by immunofluorescence staining based fluorescence microscopy; format: functional, cell-based; settings: dose 0.5-1 µM
How it was run: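 In OGD-exposed H9c2 cells treated with 0.5 or 1.0 µM inhibitor, intracellular distribution and co-localisation of caspase-1 and NLRP3 were assessed by immunofluorescence microscopy.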

[8] = system: H9c2; assay: Inhibition of OGD-induced apoptosis in rat H9c2 cells assessed as reduction in GSDMD activation at 0.5 to 1 uM by Western blot analysis; format: functional, cell-based; settings: dose 0.5-1 µM; how it was run: as §1
[9] = system: Mus musculus; assay: Cardioprotective activity in C57BL/6 mouse model of myocardial infarction assessed as reduction in left ventricular inflammatory cells at 25 mg/kg, ip administered for 28 days and measured on day 28 by H and E staining based fluorescence microscopy; format: functional, organism-based; settings: time 28.0 day
How it was run: (§2)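 MI made in male C57BL/6 mice (5-6 weeks) by permanent LAD ligation under ip ketamine (100mg/kg)/xylazine (10mg/kg), ventilated. Groups: sham, saline (NS), inhibitor 25 mg/kg ip every two days, n=4. Hearts examined after 28 days; TTC, Masson's trichrome and H&E staining of sections for infarct, collagen/scar, LV inflammatory cells and dilatation.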

[10] = system: Mus musculus; assay: Cardioprotective activity in C57BL/6 mouse model of myocardial infarction assessed as reduction in scar tissue at 25 mg/kg, ip administered for 28 days and measured on day 28 by masson staining based fluorescence microscopy; format: functional, organism-based; settings: time 28.0 day; how it was run: as §2
[11] = system: H9c2; assay: Inhibition of JNK phosphorylation in rat H9c2 cells at 0.5 to 1 uM by Western blot analysis; format: cell-based; settings: dose 0.5-1 µM; how it was run: as §1
[12] = system: H9c2; assay: Effect on TNNI3K expression in rat H9c2 cells at 0.5 to 1 uM by Western blot analysis; format: functional, cell-based; settings: dose 0.5-1 µM; how it was run: as §1
[13] = molecular target: Vascular endothelial growth factor receptor 2 (Homo sapiens) (UniProt P35968); assay: Inhibition of recombinant human KDR (790 to end residues) assessed as residual activity at 1 uM using myelin basic protein as substrate incubated for 40 mins by [gamma-33P]-ATP scintillation counting based radiometry assay relative to control
[14] = molecular target: Epidermal growth factor receptor (Homo sapiens) (UniProt P00533); assay: Inhibition of recombinant human EGFR (696 to end residues) assessed as residual activity at 1 uM using poly(Glu, Tyr) 4:1 as substrate incubated for 40 mins by [gamma-33P]-ATP scintillation counting based radiometry assay relative to control
[15] = molecular target: T1, Serine/threonine-protein kinase TNNI3K (Rattus norvegicus) (UniProt Q7TQP6); assay: Inhibition of TNNI3K in rat H9c2 cells assessed as reduction in p38 phosphorylation at 0.5 to 1 uM by Western blot analysis; format: cell-based; settings: dose 0.5-1 µM; how it was run: as §1
T1 sequence (whole entry): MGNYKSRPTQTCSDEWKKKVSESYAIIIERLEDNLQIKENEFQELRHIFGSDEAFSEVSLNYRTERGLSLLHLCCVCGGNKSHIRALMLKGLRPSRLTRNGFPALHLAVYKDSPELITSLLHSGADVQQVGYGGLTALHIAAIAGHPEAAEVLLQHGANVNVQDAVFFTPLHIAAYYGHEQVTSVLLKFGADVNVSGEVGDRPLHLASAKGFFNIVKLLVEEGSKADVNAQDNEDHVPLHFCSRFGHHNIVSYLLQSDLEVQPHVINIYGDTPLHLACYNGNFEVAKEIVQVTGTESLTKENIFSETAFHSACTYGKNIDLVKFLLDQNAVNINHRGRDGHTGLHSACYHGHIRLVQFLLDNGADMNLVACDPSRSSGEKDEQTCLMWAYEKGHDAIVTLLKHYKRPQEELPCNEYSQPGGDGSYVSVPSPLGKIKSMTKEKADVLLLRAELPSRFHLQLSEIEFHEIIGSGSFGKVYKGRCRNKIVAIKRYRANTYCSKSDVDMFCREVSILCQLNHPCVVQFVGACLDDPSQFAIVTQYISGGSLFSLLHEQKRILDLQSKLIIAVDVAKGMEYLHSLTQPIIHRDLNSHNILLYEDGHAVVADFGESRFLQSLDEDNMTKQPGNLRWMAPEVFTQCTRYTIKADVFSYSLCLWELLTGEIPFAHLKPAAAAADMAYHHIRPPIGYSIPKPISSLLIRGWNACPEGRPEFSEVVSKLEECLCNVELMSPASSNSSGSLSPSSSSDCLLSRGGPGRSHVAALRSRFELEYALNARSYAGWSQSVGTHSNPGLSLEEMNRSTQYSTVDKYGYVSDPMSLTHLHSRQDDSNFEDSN

[16] = system: H9c2; assay: Cytoprotective activity against OGD-induced cell death in rat H9c2 cells assessed as cell viability incubated for 24 hrs by LDH release assay; format: functional, cell-based; settings: dose 0.5-1 µM
How it was run: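 OGD-exposed H9c2 cells were treated with 0.5 or 1.0 µM inhibitor for 24 h. LDH released into the culture medium was measured with a commercial LDH cytotoxicity kit.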

Chain of Epidermal growth factor receptor (Homo sapiens) (P00533 whole entry): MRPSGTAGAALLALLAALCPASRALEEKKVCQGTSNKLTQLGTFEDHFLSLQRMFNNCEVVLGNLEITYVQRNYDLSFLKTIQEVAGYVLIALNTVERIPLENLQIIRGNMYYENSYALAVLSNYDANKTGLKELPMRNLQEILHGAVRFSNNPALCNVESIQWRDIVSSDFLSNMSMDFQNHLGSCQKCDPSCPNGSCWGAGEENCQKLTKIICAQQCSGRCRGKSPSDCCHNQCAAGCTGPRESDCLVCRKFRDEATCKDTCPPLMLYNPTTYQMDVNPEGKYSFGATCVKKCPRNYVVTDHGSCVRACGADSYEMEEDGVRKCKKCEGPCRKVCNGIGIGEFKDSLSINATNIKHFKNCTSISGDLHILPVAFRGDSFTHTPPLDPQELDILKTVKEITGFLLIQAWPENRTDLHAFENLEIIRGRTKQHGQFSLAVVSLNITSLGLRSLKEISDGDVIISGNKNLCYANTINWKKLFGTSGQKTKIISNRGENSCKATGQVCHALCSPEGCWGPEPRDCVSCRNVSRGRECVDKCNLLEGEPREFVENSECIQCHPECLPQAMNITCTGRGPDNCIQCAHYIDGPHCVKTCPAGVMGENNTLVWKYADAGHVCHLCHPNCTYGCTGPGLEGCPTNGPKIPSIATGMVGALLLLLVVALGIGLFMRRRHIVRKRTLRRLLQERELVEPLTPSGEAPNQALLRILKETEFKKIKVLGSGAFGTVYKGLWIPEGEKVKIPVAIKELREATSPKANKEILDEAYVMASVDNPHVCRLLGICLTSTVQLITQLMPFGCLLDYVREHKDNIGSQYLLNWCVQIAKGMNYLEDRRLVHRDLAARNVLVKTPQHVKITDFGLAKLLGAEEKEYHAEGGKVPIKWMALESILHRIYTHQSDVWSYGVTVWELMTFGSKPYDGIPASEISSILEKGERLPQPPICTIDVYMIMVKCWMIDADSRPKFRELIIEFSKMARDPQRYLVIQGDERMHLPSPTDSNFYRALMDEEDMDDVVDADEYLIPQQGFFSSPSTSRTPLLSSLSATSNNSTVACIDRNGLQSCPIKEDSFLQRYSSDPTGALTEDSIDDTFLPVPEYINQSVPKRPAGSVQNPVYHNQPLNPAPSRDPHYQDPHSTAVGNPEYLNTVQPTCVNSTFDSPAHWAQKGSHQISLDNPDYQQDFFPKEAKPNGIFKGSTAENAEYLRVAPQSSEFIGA
Chain of Vascular endothelial growth factor receptor 2 (Homo sapiens) (P35968 whole entry): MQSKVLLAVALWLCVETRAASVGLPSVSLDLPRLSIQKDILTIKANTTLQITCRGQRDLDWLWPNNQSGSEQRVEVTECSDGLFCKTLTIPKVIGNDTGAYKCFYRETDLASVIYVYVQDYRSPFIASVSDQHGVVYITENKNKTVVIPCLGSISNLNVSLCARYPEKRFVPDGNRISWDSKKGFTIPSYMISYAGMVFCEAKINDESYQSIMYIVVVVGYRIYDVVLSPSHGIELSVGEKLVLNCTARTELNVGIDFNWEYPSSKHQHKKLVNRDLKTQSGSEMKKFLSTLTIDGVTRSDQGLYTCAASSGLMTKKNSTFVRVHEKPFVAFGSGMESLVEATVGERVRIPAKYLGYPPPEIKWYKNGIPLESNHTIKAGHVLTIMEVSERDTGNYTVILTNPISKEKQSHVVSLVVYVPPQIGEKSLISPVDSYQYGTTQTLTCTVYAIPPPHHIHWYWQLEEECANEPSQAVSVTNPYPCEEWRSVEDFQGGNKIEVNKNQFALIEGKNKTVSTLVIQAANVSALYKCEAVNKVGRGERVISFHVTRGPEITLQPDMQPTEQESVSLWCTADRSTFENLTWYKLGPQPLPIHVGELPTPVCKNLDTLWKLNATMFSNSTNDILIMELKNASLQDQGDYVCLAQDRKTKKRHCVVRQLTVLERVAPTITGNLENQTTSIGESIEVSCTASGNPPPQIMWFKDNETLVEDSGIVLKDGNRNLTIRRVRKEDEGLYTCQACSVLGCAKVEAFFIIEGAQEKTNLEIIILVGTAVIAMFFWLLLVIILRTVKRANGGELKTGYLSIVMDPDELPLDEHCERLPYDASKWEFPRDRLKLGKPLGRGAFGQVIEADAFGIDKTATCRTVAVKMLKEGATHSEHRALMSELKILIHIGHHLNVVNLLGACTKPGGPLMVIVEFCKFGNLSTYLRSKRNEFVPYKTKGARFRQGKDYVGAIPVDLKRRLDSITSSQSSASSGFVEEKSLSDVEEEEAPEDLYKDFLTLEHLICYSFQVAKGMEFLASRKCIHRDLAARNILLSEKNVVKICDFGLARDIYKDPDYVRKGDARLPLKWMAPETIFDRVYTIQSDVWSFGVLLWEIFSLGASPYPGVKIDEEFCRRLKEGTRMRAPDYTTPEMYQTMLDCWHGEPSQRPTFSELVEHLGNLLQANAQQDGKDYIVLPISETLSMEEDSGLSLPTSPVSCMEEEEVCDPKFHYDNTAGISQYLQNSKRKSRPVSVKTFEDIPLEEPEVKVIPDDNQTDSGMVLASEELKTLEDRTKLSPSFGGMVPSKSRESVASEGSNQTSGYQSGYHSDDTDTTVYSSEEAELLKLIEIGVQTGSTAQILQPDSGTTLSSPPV

`CN(C)CCCN1CCc2c(sc3ncnc(Nc4ccc(N(C)C)c(NC(=O)c5ccco5)c4)c23)C1` gave an inhibition at 0.5 µM [1] of 7.15%, an inhibition at 0.5 µM [2] of 2.24% and a viability at 10 µM [3] of 89%. The inhibition [4] was “Active”, the inhibition [5] was “Active” and the Activity [6] was “Active”. For the same compound, the inhibition [7] was “Active”, the inhibition [8] was “Active” and the Activity [9] was “Active”. For the same compound, the Activity [10] was “Active”, the inhibition [11] was “inactive” and the inhibition [12] was “inactive”. The Activity [13] was 80%, the Activity [14] was 81% and the inhibition [15] was “Active”. For the same compound, the Activity [16] was “Dose-dependent effect”.
